Measurements reported in ChEMBL document CHEMBL1132166, “Synthesis and biological evaluation of dihydrobenzofuran lignans and related compounds as potential antitumor agents that inhibit tubulin polymerization” (J Med Chem, 1999).
Each block holds one molecule with its values, some of them ahead of it.

How the values were obtained:
[1] = system: Panel (Carcinoma cell lines); test: The molar drug concentration required for 50% growth inhibition; type: functional; details: Homo sapiens
Procedure, shortened: (§1)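 NCI in vitro human tumor cell line screening panel; each compound tested at a minimum of five concentrations at 10-fold dilutions, highest 100 µM, over a 48 h assay. GI50 is the molar concentration giving 50% growth inhibition. TGI and LC50 were also derived, and the average log GI50 was taken across all lines tested.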

Tubulin [2] = biological target: T1, Tubulin (Bos taurus, UniProt Q6B856+Q862L2+Q862F3); test: (§2) Inhibitory activity against purified bovine brain tubulin.; type: functional
Procedure, shortened: (§3)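 Tubulin assembly: drug and tubulin were preincubated in glutamate for 15 min at 30 °C, then chilled on ice. GTP was added and assembly started by a 0→30 °C jump in a recording spectrophotometer. After 20 min, mixtures were chilled to 0 °C to confirm reversibility. IC50 was taken from inhibition of the extent of assembly across a drug concentration series (n = 3, SD).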

BT-549 = test: Cytotoxicity against BT-549 breast cancer cell line; type: functional; details: Homo sapiens; procedure, shortened: as §1
CCRF-CEM = test: Growth inhibitory activity determined against CCRF-CEM leukemia cell line; type: functional; details: Homo sapiens; procedure, shortened: as §1
HL-60 [3] = test: Compound was evaluated for its effect on the growth of HL 60 human leukemia cells; type: functional, cell-based
Procedure, shortened: (§4)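 HL-60 human leukemia cells were grown for 24 h with compound. Growth was measured as the increase in cell number from time zero, and the IC50 was taken from that growth. Mitotic arrest was scored as the fraction of cells with condensed chromosomes after 24 h at 10 µM.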

Hs-578T = test: Growth inhibitory activity determined against HS 578 T breast cancer cell line; type: functional; details: Homo sapiens; procedure, shortened: as §1
[4] = system: Panel (Carcinoma cell lines); test: Average log GI50 value against a panel of human cancer cell lines; type: functional; procedure, shortened: as §1
MOLT-4 = test: Growth inhibitory activity determined against MOLT-4 leukemia cell line.; type: functional; details: Homo sapiens; procedure, shortened: as §1
MDA-MB-4 = test: Cytotoxicity against MDA-MB-435 breast cancer cell line; type: functional; details: Homo sapiens; procedure, shortened: as §1
MDA-MB-231 = test: Growth inhibitory activity determined against MDA-MB-231/ATCC breast cancer cell line; type: functional; details: Homo sapiens; procedure, shortened: as §1
MDA-N = test: Cytotoxicity against MDA-N breast cancer cell line; type: functional; details: Homo sapiens; procedure, shortened: as §1
MCF7 [5] = test: Growth inhibitory activity determined against MCF-7 breast cancer cell line; type: functional; details: Homo sapiens; procedure, shortened: as §1
MCF7 [6] = test: Growth inhibitory activity determined against MCF-7/ADR-RES breast cancer cell line; type: functional; details: Homo sapiens; procedure, shortened: as §1
RPMI-8226 = test: Growth inhibitory activity determined against RPMI-8226 leukemia cell line; type: functional; details: Homo sapiens; procedure, shortened: as §1
SR = test: Growth inhibitory activity determined against SR leukemia cell line; type: functional; details: Homo sapiens; procedure, shortened: as §1
HL-60 [7] = test: Inhibitory activity against HL 60 cells; type: functional, cell-based; details: Homo sapiens; procedure, shortened: as §4
Tubulin [8] = biological target: T1, Tubulin; test: as §2; procedure, shortened: as §3
[9] = biological target: Tubulin alpha chain (Sus scrofa) (UniProt P02550); details: Homo sapiens; 1.0 uM
[10] = biological target: Tubulin alpha chain (Sus scrofa) (UniProt P02550); details: Homo sapiens; 5.0 uM

Chain of Tubulin alpha chain (Sus scrofa) (P02550 whole entry, looked up): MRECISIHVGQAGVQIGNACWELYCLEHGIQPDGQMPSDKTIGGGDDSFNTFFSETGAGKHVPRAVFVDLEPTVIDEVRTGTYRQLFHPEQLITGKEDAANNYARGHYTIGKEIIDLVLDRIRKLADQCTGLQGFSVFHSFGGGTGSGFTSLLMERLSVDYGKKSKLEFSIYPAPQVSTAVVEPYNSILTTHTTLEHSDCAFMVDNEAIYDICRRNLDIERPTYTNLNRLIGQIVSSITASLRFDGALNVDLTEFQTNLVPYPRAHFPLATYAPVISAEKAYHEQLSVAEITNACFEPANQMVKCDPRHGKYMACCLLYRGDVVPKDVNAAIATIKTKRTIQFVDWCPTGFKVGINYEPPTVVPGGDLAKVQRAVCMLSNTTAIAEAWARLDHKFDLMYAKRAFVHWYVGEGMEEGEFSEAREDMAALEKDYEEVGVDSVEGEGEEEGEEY

- GI50 [1]: 3300 nM
- IC50 (Tubulin [2]): > 40000 nM
Structure (SMILES): COC(=O)/C=C/c1cc(OC)c2c(c1)[C@@H](C(=O)OC)[C@H](c1ccc(O)c(OC)c1)O2

- GI50 (CCRF-CEM): 33 nM
- IC50 (HL-60 [3]): 200 nM
- GI50 [4]: 288 nM
- GI50 [1]: 300 nM
- GI50 (MOLT-4): 81 nM
- GI50 (MDA-MB-231): 50 nM
- GI50 (MCF7 [5]): 29 nM
- GI50 (MCF7 [6]): 54 nM
- GI50 (RPMI-8226): 55 nM
Structure (SMILES): COC(=O)/C=C/c1cc(O)c2c(c1)[C@@H](C(=O)OC)[C@H](c1ccc(O)c(O)c1)O2
- GI50 (BT-549): < 10 nM
- GI50 (Hs-578T): 45 nM
- GI50 (MDA-MB-4): < 10 nM
- GI50 (MDA-N): < 10 nM
- GI50 (SR): 69 nM

- IC50 (HL-60 [7]): 80 nM
- GI50 [1]: 5100 nM
- IC50 (Tubulin [8]): > 40000 nM
- IC50 (Tubulin [2]): > 40000 nM
Structure (SMILES): COC(=O)/C=C/c1cc(OC)c2c(c1)[C@@H](C(=O)OC)[C@H](c1ccc(OC)c(OC)c1)O2

- log GI50 [4]: -4.97
Structure (SMILES): COC(=O)CCc1cc(O)c2c(c1)[C@@H](C(=O)OC)[C@H](c1ccc(O)c(O)c1)O2

- log GI50 [4]: -4.01
Structure (SMILES): OCCCc1cc(O)c2c(c1)[C@@H](CO)[C@H](c1ccc(O)c(O)c1)O2

- inhibition [9]: 88%
- inhibition [10]: 100%
Structure (SMILES): COc1ccc(/C=C\c2cc(OC)c(OC)c(OC)c2)cc1O
